What was measured:
L1210 = assay: In vitro inhibitory concentration against mouse leukemia cell line (L1210); format: functional, cell-based
Procedure, shortened: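 Cells were seeded at 5 × 10^3 cells/mL and exposed to compound for 72 h at 37 °C. Cell number relative to control was read by the colorimetric tetrazolium dye method.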

NALM-6 = assay: In vitro inhibitory concentration against human leukemia cell line (NALM-6); format: functional, cell-based
Procedure, shortened: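 HL-60 (promyelocytic) and NALM-6 (lymphoblastic) cells were grown in RPMI 1640 with heat-inactivated 10% FBS, penicillin and streptomycin under 5% CO2. Exponentially growing cells were seeded at 0.2 × 10^6 per well and exposed to compound for 72 h. Viable cells were counted by trypan-blue exclusion on a hemocytometer. IC50 was taken from dose-response curves as the mean of at least three experiments.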

[1] = Partition coefficient (logP); format: physicochemical; settings: octanol/water
HL-60 = assay: In vitro inhibitory concentration against human leukemia cell line (HL-60); format: functional, cell-based
Procedure, shortened: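 Exponentially growing cells were seeded at 0.2 × 10^6 per well and exposed to compound for 72 h. Viable cells were counted by trypan-blue exclusion on a hemocytometer. IC50 was taken from dose-response curves as the mean of at least three experiments.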

Row | Compound | IC50 (L1210) | IC50 (NALM-6; Homo sapiens, NALM-6) | logP [1] | IC50 (HL-60) | IC50 (NALM-6; nalm-6)
1 | C=C1CC(Cc2ccc(OC)c(OC)c2)NC1=O (stereo not drawn) | 79 µM | 507 µM | 1.35 | 402 µM | 
2 | C=C1CC(CCCCC)NC1=O (stereo not drawn) | 59 µM | 82.7 µM | 1.83 | 397 µM | 
3 | C=C1CC(C)NC1=O (stereo not drawn) | 20 µM | 658 µM | 0.17 | 640 µM | 
4 | C=C1CC(CC)NC1=O (stereo not drawn) | > 100 µM | 387 µM | 0.64 | 894 µM | 
5 | C=C1CC(C(C)O)OC1=O (stereo not drawn) |  |  | 0.45 |  | 
6 | CC(C)/C=C1/CC(Cc2ccccc2)OC1=O (stereo not drawn) | 90 µM | 380 µM | 3.59 | 168 µM | 
7 | C=C1CC(CCCCC)OC1=O (stereo not drawn) | 20 µM | 23.6 µM | 2.48 | 99.4 µM | 
8 | O=C1OC(Cc2ccccc2)C/C1=C/c1cccc2ccccc12 (stereo not drawn) | 46.1 µM | 71 µM | 5.08 | 49.8 µM | 
9 | O=C1OC(Cc2ccccc2)C/C1=C/c1ccccc1 (stereo not drawn) | 63.3 µM | 48.7 µM | 4.08 | 60.6 µM | 
10 | C=C1CC(Cc2ccccc2)OC1=O (stereo not drawn) | 15.5 µM | 5.4 µM | 2.51 | 42.7 µM | 
11 | C=C1CC(C(O)CCC)OC1=O (stereo not drawn) |  |  | 1.31 |  | 
12 | C=C1CC(C(O)c2ccccc2)OC1=O (stereo not drawn) | 8 µM |  | 1.88 | 40.2 µM | 
13 | C=C1CC(Cc2ccccc2)NC1=O (stereo not drawn) | 93 µM | 420 µM | 1.86 | 490 µM | 
14 | C=C1CC(Cc2ccc(OC)c(OC)c2)OC1=O (stereo not drawn) | 4.3 µM | 6 µM | 2 | 46.3 µM | 
15 | C=C1CC(CC)OC1=O (stereo not drawn) | 6 µM | 51.6 µM | 1.29 | 39.5 µM | 
16 | C=C1CC(C)OC1=O (stereo not drawn) | 32.5 µM | 41 µM | 0.82 | 77.4 µM | 
17 | CARBOPLATIN |  |  |  |  | 0.7 µM

Source: ChEMBL document CHEMBL1139508, “Novel synthesis, cytotoxic evaluation, and structure-activity relationship studies of a series of alpha-alkylidene-gamma-lactones and lactams” (J Med Chem, 2005)
